Experimental findings from ChEMBL document CHEMBL1123389, “3-Hydroxy-3-methylglutaryl-coenzyme A reductase inhibitors. 2. Structural modification of 7-(substituted aryl)-3,5-dihydroxy-6-heptenoic acids and their lactone derivatives” (J Med Chem, 1986) are described below.

Assay [1] concerns the target T1, 3-hydroxy-3-methylglutaryl-coenzyme A reductase (Rattus norvegicus, UniProt P51639).
T1 sequence (P51639 whole entry): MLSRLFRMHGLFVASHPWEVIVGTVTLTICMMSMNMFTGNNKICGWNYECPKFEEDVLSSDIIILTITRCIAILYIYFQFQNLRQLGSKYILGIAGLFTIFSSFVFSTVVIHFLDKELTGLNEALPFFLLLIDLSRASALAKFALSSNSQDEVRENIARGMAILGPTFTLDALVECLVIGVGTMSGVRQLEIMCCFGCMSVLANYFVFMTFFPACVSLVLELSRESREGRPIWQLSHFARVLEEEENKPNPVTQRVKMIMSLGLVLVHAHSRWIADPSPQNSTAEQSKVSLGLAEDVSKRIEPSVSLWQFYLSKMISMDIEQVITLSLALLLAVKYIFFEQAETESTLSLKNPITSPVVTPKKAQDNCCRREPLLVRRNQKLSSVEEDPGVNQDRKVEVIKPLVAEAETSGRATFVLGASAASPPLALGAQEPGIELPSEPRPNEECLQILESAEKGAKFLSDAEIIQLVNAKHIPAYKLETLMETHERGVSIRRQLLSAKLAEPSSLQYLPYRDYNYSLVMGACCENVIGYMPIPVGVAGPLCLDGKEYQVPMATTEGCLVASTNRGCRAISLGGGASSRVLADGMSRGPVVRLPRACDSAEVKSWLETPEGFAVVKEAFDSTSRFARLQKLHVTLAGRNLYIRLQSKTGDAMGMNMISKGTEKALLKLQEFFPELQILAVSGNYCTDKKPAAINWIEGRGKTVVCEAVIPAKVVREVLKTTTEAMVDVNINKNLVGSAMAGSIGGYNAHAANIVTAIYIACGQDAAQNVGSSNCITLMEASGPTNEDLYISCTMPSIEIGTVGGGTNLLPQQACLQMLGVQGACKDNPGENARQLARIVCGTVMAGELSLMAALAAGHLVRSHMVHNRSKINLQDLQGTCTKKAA
Description: Inhibition of solubilized, partially purified rat liver HMG-CoA reductase. Put shortly:
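Enzyme solubilized from fresh microsomes and purified through the second ammonium sulfate precipitation. It was diluted in 100 mM phosphate, pH 7.2, to give 50 000–60 000 dpm per 100 μL in control. Assay mix (0.8 mL): phosphate pH 7.2 100 mM, MgCl2 3 mM, NADP 3 mM, glucose 6-phosphate 10 mM, G6PDH 3 units, glutathione 50 mM, [14C]HMG-CoA 0.2 mM. Compounds were added as dihydroxy acid Na salts at multiple concentrations. Incubation ran 40 min at 37 °C, stopped with HCl, then lactonized. [14C]mevalonolactone was separated on Bio-Rex 5 and counted. IC50 came from a least-squares line of % inhibition vs concentration.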

For assay [2], the target named is T2, 3-hydroxy-3-methylglutaryl-coenzyme A reductase (Rattus norvegicus) (UniProt P51639).
T2 sequence (whole entry): T1 sequence (P51639 whole entry)
Description: Relative potency to inhibit solubilized, partially purified rat liver HMG-CoA reductase compared with that of compactin.

Each structure is given as a SMILES string. pIC50: −log10 of the molar value.

For orientation: pIC50 means −log10 of the IC50, conventionally taken in molar units. Lower therefore signals a large IC50. In assay [1], `O=C1C[C@H](O)C[C@@H](/C=C/c2c(Cl)cc(Cl)cc2OCCOc2ccc(Cl)cc2)O1` gave a pIC50 of 6.00. In assay [2], this molecule had a Relative potency of 3.3.

`O=C1C[C@H](O)C[C@@H](/C=C/c2ccc(-c3ccccc3)cc2)O1` gave a negative logarithm of the IC50 (pIC50) in assay [1] of 4.26. Molecule `COc1ccc(COc2cc(Cl)cc(Cl)c2/C=C/[C@@H]2C[C@@H](O)CC(=O)O2)cc1` gave a pIC50 in assay [1] of 5.59. Besides, the Relative potency in assay [2] turned out to be 0.8. `O=C1C[C@H](O)C[C@@H](/C=C/c2c(Cl)cc(Cl)cc2OCc2cccnc2)O1`: the negative logarithm of the IC50 (pIC50) in assay [1] was 5.47. In addition, the Relative potency in assay [2] came out at 0.6.

For the molecule `O=C1C[C@H](O)C[C@@H](/C=C/c2ccc(Cl)cc2Cl)O1`, the Relative potency in assay [2] came out at 0.08. As for `O=C1C[C@H](O)C[C@@H](CCc2c(Cl)cc(Cl)cc2OCc2ccc(F)cc2)O1` (stereo in doubt; 66(+)) [listing 1 of 2 here], in assay [1], the pIC50 was 7.30.

The molecule `O=C1C[C@H](O)CC(CCc2c(Cl)cc(Cl)cc2OCC2CCCCC2)O1` (stereo partly specified) showed a pIC50 in assay [1] of 6.12. Further, the Relative potency in assay [2] was determined as 4.4.

As to `O=C1C[C@H](O)C[C@@H](/C=C/c2c(Cl)cc(Cl)cc2OCc2ccncc2)O1`, the negative-log IC50 (pIC50) in assay [1] was 5.43. In assay [2], this molecule came in with a Relative potency of 0.6.

`O=C1C[C@H](O)C[C@@H](/C=C/c2c(Cl)cc(Cl)cc2OCc2ccc(F)cc2F)O1` gave a negative logarithm of the IC50 (pIC50) in assay [1] of 6.70. In addition, the Relative potency in assay [2] was 7.5. Turning to `O=C1C[C@H](O)CC(CCc2c(Cl)cc(Cl)cc2OCc2ccc(C(F)(F)F)cc2)O1` (stereo partly specified), the pIC50 in assay [1] was 4.89. In assay [2], this molecule showed a Relative potency of 0.16. For `O=C1C[C@H](O)C[C@@H](/C=C/c2c(Cl)cc(Cl)cc2OC(c2ccccc2)c2ccccc2)O1` the same measures were 5.20 and 0.7. Regarding `O=C1C[C@H](O)C[C@@H](/C=C/c2ccccc2-c2ccccc2)O1`, the pIC50 in assay [1] is 5.52. Also, the Relative potency in assay [2] was 0.63.

`O=C1C[C@H](O)C[C@@H](CCc2c(Cl)cc(Cl)cc2OCc2ccccc2)O1` (racemic) [listing 1 of 2 here]: the pIC50 in assay [1] is 6.70. Molecule `O=C1C[C@H](O)CC(CCc2c(O)cc(Cl)cc2Cl)O1` (stereo partly specified) had a pIC50 in assay [1] of 5.10. In assay [2], this molecule registered a Relative potency of 0.2. In assay [1], `O=C1C[C@H](O)C[C@@H](/C=C/c2c(Cl)cc(Cl)cc2OCCCc2ccccc2)O1` gave a negative logarithm of the IC50 (pIC50) of 5.84. The molecule also gave a Relative potency in assay [2] of 1.6. For `O=C1C[C@H](O)C[C@@H](/C=C/c2ccccc2)O1` the same measures were 3.55 and 0.004. In assay [1], `CCCCCOc1c(Cl)cc(Cl)cc1/C=C/[C@@H]1C[C@@H](O)CC(=O)O1` gave a negative-log IC50 (pIC50) of 4.89. As for `O=C1C[C@H](O)C[C@@H](/C=C/c2c(Cl)cc(Cl)cc2OCc2cc[n+]([O-])cc2)O1`, the negative logarithm of the IC50 (pIC50) in assay [1] is 3.93. This molecule also yielded a Relative potency in assay [2] of 0.016.

Take `O=C1C[C@H](O)C[C@@H](/C=C/c2c(Cl)cc(Cl)cc2Oc2ccccc2)O1`: in assay [1], the negative-log IC50 (pIC50) was 5.96. Further, the Relative potency in assay [2] amounted to 1.4.

`O=C1C[C@H](O)C[C@@H](/C=C/c2c(Cl)cc(Cl)cc2OCc2cccc3ccccc23)O1` showed a pIC50 in assay [1] of 5.36. For the same molecule, the Relative potency in assay [2] was determined as 0.4. Consider `O=C1C[C@H](O)C[C@@H](CCc2c(Cl)cc(Cl)cc2OCc2ccccc2)O1` (stereo in doubt; 8a(+)) [listing 1 of 2 here], for which, in assay [2], the Relative potency worked out at 19.1. On to `Cc1ccc(COc2cc(Cl)cc(Cl)c2/C=C/[C@@H]2C[C@@H](O)CC(=O)O2)cc1`, for which the pIC50 in assay [1] is 5.31. In assay [2], this molecule displayed a Relative potency of 0.3.

In turn, `O=C1C[C@H](O)C[C@@H](/C=C/c2c(Cl)cc(Cl)cc2OCc2ccccc2F)O1` had a pIC50 in assay [1] of 6.29. In addition, the Relative potency in assay [2] stood at 5.9. Molecule `CC(CCOc1cc(Cl)cc(Cl)c1/C=C/[C@@H]1C[C@@H](O)CC(=O)O1)CC(C)(C)C` (stereo partly specified) gave a pIC50 in assay [1] of 4.42. The same molecule returned a Relative potency in assay [2] of 0.09. Molecule `O=C1C[C@H](O)C[C@@H](/C=C/c2c(Cl)cc(Cl)cc2OCCC23CC4CC(CC(C4)C2)C3)O1` had a negative-log IC50 (pIC50) in assay [1] of 5.52. The molecule further returned a Relative potency in assay [2] of 0.7.

`C=CCOc1cc(Cl)cc(Cl)c1/C=C/[C@@H]1C[C@@H](O)CC(=O)O1` had a pIC50 in assay [1] of 6.12. The molecule further yielded a Relative potency in assay [2] of 3.2. For `O=C1C[C@H](O)C[C@@H](/C=C/c2c(Cl)cc(Cl)cc2OCc2ccco2)O1` the same measures were 6.22 and 3. `O=C1C[C@H](O)C[C@@H](CCc2c(Cl)cc(Cl)cc2OCc2ccccc2)O1` (racemic) [listing 2 of 2 here] registered a Relative potency in assay [2] of 12. Regarding `N#Cc1ccc(COc2cc(Cl)cc(Cl)c2/C=C/[C@@H]2C[C@@H](O)CC(=O)O2)cc1`, in assay [1], the negative-log IC50 (pIC50) was 5.70. In assay [2], the Relative potency was 1.25. In assay [1], `O=C1C[C@H](O)C[C@@H](/C=C/c2ccc(Cl)c(Cl)c2)O1` had a pIC50 of 4.46. In assay [1], `O=C1C[C@H](O)C[C@@H](/C=C/c2ccc(OCc3ccc(F)cc3)c(Cl)c2Cl)O1` had a negative logarithm of the IC50 (pIC50) of 4.77. The same molecule had a Relative potency in assay [2] of 0.12.

The molecule `COCCOCOc1cc(Cl)cc(Cl)c1/C=C/[C@@H]1C[C@@H](O)CC(=O)O1` had a pIC50 in assay [1] of 4.96. This molecule had a Relative potency in assay [2] of 0.4. The corresponding values for `CSCOc1cc(Cl)cc(Cl)c1/C=C/[C@@H]1C[C@@H](O)CC(=O)O1` are 6.12 and 2.1. The corresponding values for `O=C1C[C@H](O)C[C@@H](/C=C/c2c(Cl)cc(Cl)cc2OCc2ccc(Cl)cc2)O1` are 5.60 and 1.7. For `O=C1C[C@H](O)C[C@@H](/C=C/c2c(Cl)cc(Cl)cc2OCc2ccccn2)O1` the same measures were 5.92 and 1.8. `O=C1C[C@H](O)C[C@@H](/C=C/c2c(Cl)cc(Cl)cc2OCc2ccccc2)O1` (racemic) had a pIC50 in assay [1] of 6.37. The molecule also came in with a Relative potency in assay [2] of 3.5. For `O=C1C[C@H](O)C[C@@H](/C=C/c2c(Cl)cc(Cl)cc2OCc2cccc(F)c2)O1` the same measures were 6.24 and 3.4. The corresponding values for `O=C1C[C@H](O)C[C@@H](/C=C/c2c(Cl)cc(Cl)cc2OCc2c(F)c(F)c(F)c(F)c2F)O1` are 6.15 and 2.3.

With `O=C1C[C@H](O)C[C@@H](/C=C/c2c(Cl)cc(Cl)cc2OCCc2ccccc2)O1`, the pIC50 in assay [1] is 6.32. In assay [2], this molecule had a Relative potency of 5. Turning to `O=C1C[C@H](O)C[C@@H](/C=C/c2c(Cl)cc(Cl)cc2OC/C=C/c2ccccc2)O1`, in assay [1], the pIC50 is 5.72. Besides, the Relative potency in assay [2] is 1.1. As to `CCCCCOc1cc(Cl)cc(Cl)c1/C=C/[C@@H]1C[C@@H](O)CC(=O)O1`, the negative-log IC50 (pIC50) in assay [1] was 6.00. This molecule also came in with a Relative potency in assay [2] of 2.4. `O=C1C[C@H](O)C[C@@H](/C=C/c2ccccc2Cl)O1` gave a negative-log IC50 (pIC50) in assay [1] of 5.13. The molecule further registered a Relative potency in assay [2] of 0.15. In the case of `Cc1ccc(/C=C/[C@@H]2C[C@@H](O)CC(=O)O2)c(C)c1`, the pIC50 in assay [1] is 4.52.

Take `O=C1C[C@H](O)C[C@@H](/C=C/c2c(Cl)cc(OCc3ccccc3)cc2Cl)O1`: in assay [1], the pIC50 is 6.35. The Relative potency in assay [2] turned out to be 4. In the case of `O=C1C[C@H](O)C[C@@H](/C=C/c2c(Cl)cc(Cl)cc2OCc2cccs2)O1`, the pIC50 in assay [1] is 6.22. The Relative potency in assay [2] is 3. Molecule `O=C1C[C@H](O)C[C@@H](/C=C/c2c(Cl)cc(Cl)cc2OCc2ccc[n+]([O-])c2)O1` gave a negative-log IC50 (pIC50) in assay [1] of 3.91. Further, the Relative potency in assay [2] worked out at 0.016. On to `O=C1C[C@H](O)C[C@@H](CCc2c(Cl)cc(Cl)cc2OCc2ccc(F)cc2)O1` (stereo in doubt; 66) [listing 1 of 2 here], for which, in assay [1], the pIC50 was 7.12. For `O=C1C[C@H](O)C[C@@H](/C=C/c2c(Cl)cc(Cl)cc2OCc2ccc(F)cc2)O1`, the negative logarithm of the IC50 (pIC50) in assay [1] is 6.70. The molecule further showed a Relative potency in assay [2] of 7.5.

The molecule `O=C1C[C@H](O)C[C@@H](CCc2c(Cl)cc(Cl)cc2OCc2ccccc2)O1` (stereo in doubt; 8a(+)) [listing 2 of 2 here] had a pIC50 in assay [1] of 7.17.

Turning to `O=C1C[C@H](O)C[C@@H](CCc2c(Cl)cc(Cl)cc2OCc2ccccc2)O1` (stereo in doubt; 8a(-)) [listing 1 of 2 here], the Relative potency in assay [2] amounted to 0.25. Consider `O=C1C[C@H](O)C[C@@H](CCc2c(Cl)cc(Cl)cc2OCc2ccccc2)O1` (stereo in doubt; 8a(-)) [listing 2 of 2 here], for which the pIC50 in assay [1] is 5.28. In turn, `O=C1C[C@H](O)C[C@@H](CCc2c(Cl)cc(Cl)cc2OCc2ccc(F)cc2)O1` (stereo in doubt; 66) [listing 2 of 2 here] showed a Relative potency in assay [2] of 38. On the same count and under the same terms, in the case of `O=C1C[C@H](O)C[C@@H](CCc2c(Cl)cc(Cl)cc2OCc2ccc(F)cc2)O1` (stereo in doubt; 66(+)) [listing 2 of 2 here] it was 58.
